Experimental data as given in ChEMBL document CHEMBL4431354, “Piperazic acid derivatives inhibit Gli1 in Hedgehog signaling pathway” (Bioorg Med Chem Lett, 2016).
Blank lines part the entries; values can stand above or below the compound they belong to. The source made the active and inactive calls. No cut-off for these calls is given here.

How the values were obtained:
[1] = tested on: Shh Light II; assay: Effect on SHH expression in mouse Shh Light2 cells at 25 to 50 uM after 24 hrs by Western blot analysis; assay type: functional, cell-based
How it was run: (§1)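 Shh-LIGHT2 cells treated 24 h, then SHH and SuFu protein levels assessed by western blotting.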

[2] = tested on: Shh Light II; assay: Cytotoxicity against mouse Shh Light2 cells up to 150 uM after 40 hrs by MTT assay; assay type: cell-based
How it was run: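 MTT viability in Shh-LIGHT2 cells (NIH-3T3 clone with Gli-dependent firefly and constitutive Renilla luciferase reporters) after 40 h exposure to doses up to 150 μM, under the same conditions as the Hh reporter assay.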

[3] = tested on: Shh Light II; assay: Effect on SuFu expression in mouse Shh Light2 cells at 25 to 50 uM after 24 hrs by Western blot analysis; assay type: functional, cell-based; how it was run: as §1
[4] = tested on: Shh Light II; assay: Effect on Ptch1 expression in mouse Shh Light2 cells at 25 to 50 uM after 24 hrs by Western blot analysis; assay type: functional, cell-based
[5] = organism: Mus musculus; details: 0.5 to 50 uM
[6] = target: T1, Zinc finger protein GLI1 (Homo sapiens) (UniProt P08151); assay: Inhibition of Shh-N-induced Gli1 (unknown origin) expressed in mouse Shh Light2 cells assessed as Gli1-mediated mediated transcription up to 50 uM incubated for 30 hrs by firefly luciferase assay; assay type: cell-based
T1 sequence (whole entry): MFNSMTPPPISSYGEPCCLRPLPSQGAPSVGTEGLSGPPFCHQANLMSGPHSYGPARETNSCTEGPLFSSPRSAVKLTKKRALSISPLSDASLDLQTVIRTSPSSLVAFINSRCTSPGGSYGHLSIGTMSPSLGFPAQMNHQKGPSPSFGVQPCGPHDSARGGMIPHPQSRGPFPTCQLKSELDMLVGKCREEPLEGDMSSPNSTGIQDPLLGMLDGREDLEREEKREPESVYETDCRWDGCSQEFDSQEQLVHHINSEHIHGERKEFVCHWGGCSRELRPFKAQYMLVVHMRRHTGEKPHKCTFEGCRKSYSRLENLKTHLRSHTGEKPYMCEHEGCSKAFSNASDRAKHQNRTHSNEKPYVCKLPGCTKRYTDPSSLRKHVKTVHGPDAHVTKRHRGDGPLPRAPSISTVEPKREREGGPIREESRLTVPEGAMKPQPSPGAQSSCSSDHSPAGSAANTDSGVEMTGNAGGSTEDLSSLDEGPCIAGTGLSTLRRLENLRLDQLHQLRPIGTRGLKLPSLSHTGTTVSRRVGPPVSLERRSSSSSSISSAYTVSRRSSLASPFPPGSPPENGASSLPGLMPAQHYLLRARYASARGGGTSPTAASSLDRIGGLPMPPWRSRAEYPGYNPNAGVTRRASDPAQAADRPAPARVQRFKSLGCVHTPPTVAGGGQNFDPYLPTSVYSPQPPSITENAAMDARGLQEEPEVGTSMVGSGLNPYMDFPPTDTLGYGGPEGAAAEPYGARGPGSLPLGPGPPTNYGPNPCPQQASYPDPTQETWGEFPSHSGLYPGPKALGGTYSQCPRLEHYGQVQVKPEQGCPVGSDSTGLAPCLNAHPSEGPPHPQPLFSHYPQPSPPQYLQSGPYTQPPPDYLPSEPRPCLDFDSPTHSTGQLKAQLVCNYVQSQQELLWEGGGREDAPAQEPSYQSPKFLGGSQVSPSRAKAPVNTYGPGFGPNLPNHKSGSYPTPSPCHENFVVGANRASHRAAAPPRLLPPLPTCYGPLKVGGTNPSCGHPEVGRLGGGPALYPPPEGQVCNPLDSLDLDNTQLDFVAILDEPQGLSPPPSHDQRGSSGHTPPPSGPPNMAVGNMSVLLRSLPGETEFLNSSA
How it was run: (§2)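 Shh-LIGHT2 cells (NIH-3T3 clone stably carrying Gli-dependent firefly and constitutive Renilla luciferase) treated 30 h with graded compound concentrations in Shh-N conditioned medium; firefly luminescence read as percent inhibition versus Shh-N-stimulated DMSO control. Cyclopamine 10 µM positive control. Three independent experiments in triplicate, mean ± SD.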

[7] = target: T1, Zinc finger protein GLI1 (Homo sapiens); assay: Inhibition of Gli1 (unknown origin) expression in mouse Shh Light2 cells at 1 to 100 uM by Western blot analysis; assay type: cell-based
How it was run: (§3)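 Gli1 protein immunoblotted in Shh-N-stimulated Shh-LIGHT2 cells after treatment with varying doses or 100 µM compound; GAPDH loading control; Shh-N-stimulated DMSO-treated cells as control; cyclopamine 10 µM positive control.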

[8] = target: T1, Zinc finger protein GLI1 (Homo sapiens); assay: Inhibition of Shh-N-induced Gli1 (unknown origin) expressed in mouse Shh Light2 cells assessed as Gli1-mediated mediated transcription at 50 uM incubated for 30 hrs by firefly luciferase assay; assay type: cell-based; how it was run: as §2
[9] = target: T1, Zinc finger protein GLI1 (Homo sapiens); assay: Inhibition of Gli1 (unknown origin) expression in mouse Shh Light2 cells at 100 uM by Western blot analysis; assay type: cell-based; how it was run: as §3
[10] = tested on: Shh Light II; assay: Effect on Smo expression in mouse Shh Light2 cells at 75 to 100 uM after 24 hrs by Western blot analysis; assay type: functional, cell-based
[11] = tested on: Shh Light II; assay: Effect on Ptch1 expression in mouse Shh Light2 cells at 75 to 100 uM after 24 hrs by Western blot analysis; assay type: functional, cell-based
[12] = tested on: Shh Light II; assay: Effect on SuFu expression in mouse Shh Light2 cells at 75 to 100 uM after 24 hrs by Western blot analysis; assay type: functional, cell-based
[13] = tested on: Shh Light II; assay: Effect on SHH expression in mouse Shh Light2 cells at 75 to 100 uM after 24 hrs by Western blot analysis; assay type: functional, cell-based
[14] = tested on: Shh Light II; assay: Cell cycle arrest in mouse Shh Light2 cells assessed as accumulation at G0/G1 phase at 30 uM after 30 to 48 hrs by propidium iodide staining-based flow cytometry (reference value: 86.2%); assay type: functional
[15] = tested on: Shh Light II; assay: Cell cycle arrest in mouse Shh Light2 cells assessed as accumulation at G2/M phase at 30 uM after 30 to 48 hrs by propidium iodide staining-based flow cytometry (reference value: 6.7%); assay type: functional
[16] = tested on: Shh Light II; assay: Cell cycle arrest in mouse Shh Light2 cells assessed as accumulation at S phase at 30 uM after 30 to 48 hrs by propidium iodide staining-based flow cytometry (reference value: 3.6%); assay type: functional
[17] = tested on: Shh Light II; assay: Cell cycle arrest in mouse Shh Light2 cells assessed as accumulation at subG0 phase at 30 uM after 30 to 48 hrs by propidium iodide staining-based flow cytometry (reference value: 3.4%); assay type: functional
[18] = tested on: Shh Light II; assay: Cell cycle arrest in mouse Shh Light2 cells assessed as accumulation at G0/G1 phase at 100 uM after 30 to 48 hrs by propidium iodide staining-based flow cytometry (reference value: 86.2%); assay type: functional
[19] = tested on: Shh Light II; assay: Cell cycle arrest in mouse Shh Light2 cells assessed as accumulation at G2/M phase at 100 uM after 30 to 48 hrs by propidium iodide staining-based flow cytometry (reference value: 6.7%); assay type: functional
[20] = tested on: Shh Light II; assay: Cell cycle arrest in mouse Shh Light2 cells assessed as accumulation at S phase at 100 uM after 30 to 48 hrs by propidium iodide staining-based flow cytometry (reference value: 3.6%); assay type: functional
[21] = tested on: Shh Light II; assay: Cell cycle arrest in mouse Shh Light2 cells assessed as accumulation at subG0 phase at 100 uM after 30 to 48 hrs by propidium iodide staining-based flow cytometry (reference value: 3.4%); assay type: functional
[22] = tested on: Shh Light II; assay: Cell cycle arrest in mouse Shh Light2 cells assessed as accumulation at G0/G1 phase at 10 uM after 30 to 48 hrs by propidium iodide staining-based flow cytometry (reference value: 86.2%); assay type: functional
[23] = tested on: Shh Light II; assay: Cell cycle arrest in mouse Shh Light2 cells assessed as accumulation at G2/M phase at 10 uM after 30 to 48 hrs by propidium iodide staining-based flow cytometry (reference value: 6.7%); assay type: functional
[24] = tested on: Shh Light II; assay: Cell cycle arrest in mouse Shh Light2 cells assessed as accumulation at S phase at 10 uM after 30 to 48 hrs by propidium iodide staining-based flow cytometry (reference value: 3.6%); assay type: functional
[25] = tested on: Shh Light II; assay: Cell cycle arrest in mouse Shh Light2 cells assessed as accumulation at subG0 phase at 10 uM after 30 to 48 hrs by propidium iodide staining-based flow cytometry (reference value: 3.4%); assay type: functional

Compound: O=C(O)C1CCCCN1 (configuration not stated)
inhibition [6]: inactive
inhibition [7]: inactive

Compound: COC(=O)C1CCCCNN1 (configuration not stated)
inhibition [8]: inactive
inhibition [9]: inactive

Compound: O=C(O)C1CCCCNN1 (configuration not stated)
inhibition [8]: inactive
inhibition [9]: inactive

Compound: CC1=C2C[C@H]3[C@@H](CC=C4C[C@@H](O)CC[C@@]43C)[C@@H]2CC[C@]12O[C@@H]1C[C@H](C)CN[C@H]1[C@H]2C [CYCLOPAMINE]
Activity [22]: 84.1%
Activity [23]: 7.7%
Activity [24]: 4.7%
Activity [25]: 3.2%

Further lines, with some results ahead:

inhibition [5]: inactive
Compound: CN(C)C(=O)C1CCCNN1 (configuration not stated)
Activity [1]: inactive
Activity [2]: Non-Toxic
Activity [3]: inactive
Activity [4]: inactive

inhibition [5]: inactive
Compound: NC(=O)C1CCCNN1 (configuration not stated)
Activity [1]: inactive
Activity [2]: Non-Toxic
Activity [3]: inactive
Activity [4]: inactive

inhibition [8]: < 50%
inhibition [7]: Dose-dependent effect
Compound: O=C(O)C1CCCNN1 (configuration not stated)
Activity [2]: Non-Toxic
Activity [10]: inactive
Activity [11]: inactive
Activity [12]: inactive
Activity [13]: inactive
Activity [14]: 82.9%
Activity [15]: 7.8%
Activity [16]: 4.4%
Activity [17]: 4.7%
Activity [18]: 81.3%
Activity [19]: 8.3%
Activity [20]: 4.9%
Activity [21]: 5.2%

inhibition [8]: inactive
inhibition [9]: inactive
Compound: COC(=O)C1CCCNN1 (configuration not stated)
